Tests used:
[1] = molecular target: T1, Adenosine receptor A1 (Homo sapiens) (UniProt P30542); assay: Percent remaining of radioligand [3H]CCPA binding to human adenosine A1 receptor at 10 uM
T1 sequence (whole entry): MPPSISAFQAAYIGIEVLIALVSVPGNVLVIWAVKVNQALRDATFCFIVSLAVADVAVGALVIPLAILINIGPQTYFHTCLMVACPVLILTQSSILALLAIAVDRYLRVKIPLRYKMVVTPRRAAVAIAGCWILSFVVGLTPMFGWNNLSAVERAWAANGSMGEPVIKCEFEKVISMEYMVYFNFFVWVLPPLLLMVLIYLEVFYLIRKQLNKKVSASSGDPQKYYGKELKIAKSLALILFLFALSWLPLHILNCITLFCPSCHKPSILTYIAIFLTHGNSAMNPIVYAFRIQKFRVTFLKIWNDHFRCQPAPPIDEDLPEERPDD
How it was run: (§1)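 Radioligand displacement: CHO human A1 receptor membranes (40 μg protein, 2 IU/mL adenosine deaminase) with ~1.0 nM [3H]CCPA plus fixed or increasing compound, 60 min at 25 °C in Tris-HCl. Nonspecific binding defined with 10 μM DPCPX. Ice-cold dilution, GF/B filtration, scintillation counting. Results as % specific binding, control 100%. Means of 2–3 experiments in duplicate.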

[2] = molecular target: T1, Adenosine receptor A1 (Homo sapiens); assay: Percent remaining of radioligand [3H]DPCPX binding to human adenosine A1 receptor at 1 uM
How it was run: (§2)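 CHO human A1 receptor membranes (40 μg protein, 2 IU/mL adenosine deaminase) incubated 60 min at 25 °C in Tris-HCl with ~1.6 nM [3H]DPCPX and a fixed compound concentration. Nonspecific binding defined with 10 μM CPA. Filtration on GF/B, scintillation counting. Reported as % specific binding remaining (control 100%, nonspecific 0%). Means of 2–3 experiments in duplicate.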

[3] = molecular target: T1, Adenosine receptor A1 (Homo sapiens); assay: Percent remaining of radioligand [3H]DPCPX binding to human adenosine A1 receptor at 10 uM; how it was run: as §2
[4] = molecular target: T2, Adenosine receptor A1 (Homo sapiens, UniProt P30542); assay: Effective concentration for displacement of [3H]-CCPA from human adenosine A1 receptor after 60 min; how it was run: as §1
T2 sequence (P30542 whole entry): T1 sequence (whole entry)

[5] = molecular target: T1, Adenosine receptor A1 (Homo sapiens); assay: Dissociation constant for [3H]CCPA binding to human adenosine A1 receptor plus or minus compound (7 uM); t1/2 = 6.48 min.
[6] = molecular target: T1, Adenosine receptor A1 (Homo sapiens); assay: Dissociation constant for [3H]DPCPX binding to human adenosine A1 receptor plus or minus compound (7 uM); t1/2 = 5.27 min.
[7] = molecular target: T1, Adenosine receptor A1 (Homo sapiens); assay: Association constant for [3H]DPCPX binding to human Adenosine A1 receptor plus or minus compound (7 uM); appt1/2 = 1.77 min.
How it was run: (§3)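 Membranes from CHO cells expressing recombinant human A1 receptor (40 μg protein) preincubated 30 min at 25 °C with compound. Association started by adding [3H]DPCPX (0.34–0.36 nM), stopped at time points by rapid dilution, then filtered on GF/B and washed with ice-cold buffer. Membranes carry 2 IU/mL adenosine deaminase.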

[8] = molecular target: T2, Adenosine receptor A1; assay: Effective concentration for displacement of [3H]CCPA from human A1 adenosine receptor after 60 min; how it was run: as §1
[9] = molecular target: T1, Adenosine receptor A1 (Homo sapiens); assay: Dissociation constant for [3H]DPCPX binding to human adenosine A1 receptor plus or minus compound (10 uM); t1/2 = 6.61 min
[10] = molecular target: T1, Adenosine receptor A1 (Homo sapiens); assay: Association constant for [3H]DPCPX binding to human adenosine A1 receptor plus or minus compound (10 uM); appt1/2 = 3.85 min; how it was run: as §3
[11] = molecular target: T1, Adenosine receptor A1 (Homo sapiens); assay: Dissociation constant for [3H]-CCPA binding to human adenosine A1 receptor plus or minus compound (10 uM); t1/2 = 5.37 min

Row | Remaining [1] | Remaining [2] | Remaining [3] | Structure (SMILES) | further results
1 | 32% | 100% | 61% | CC/N=c1\nc(-c2ccc(C)cc2)n(-c2ccc(C)cc2)s1 | EC50 [4]: 1600 nM
2 | 28% | 101% | 105% | CC/N=c1\nc(-c2ccccc2)n(-c2ccc(C)cc2)s1 | 
3 | 24% | 95% | 84% | CC/N=c1\nc(-c2ccc(Cl)cc2)n(-c2ccc(Cl)cc2)s1 | 
4 | 20% | 93% | 119% | C/N=c1\nc(-c2ccc(Cl)cc2)n(-c2ccc(Cl)cc2)s1 | 
5 | 6% | 98% | 75% | CC/N=c1\nc(-c2ccccc2)n(-c2cccc(C)c2)s1 | 
6 | 35% | 100% | 90% | CC/N=c1\nc(-c2ccccc2)n(-c2ccc(Cl)c(Cl)c2)s1 | 
7 | 15% | 106% | 119% | C/N=c1\nc(-c2ccc(Cl)cc2)n(-c2ccccc2)s1 | 
8 | 35% | 96% | 108% | C/N=c1\nc(-c2ccccc2)n(-c2cccc(Cl)c2)s1 | 
9 | 33% | 94% | 111% | C/N=c1\nc(-c2ccccc2)n(-c2ccc(Cl)c(Cl)c2)s1 | 
10 | 33% | 94% | 126% | C/N=c1\nc(-c2ccccc2)n(-c2ccc(Cl)cc2)s1 | 
11 | 36% | 96% | 93% | C/N=c1\nc(-c2cccc(Cl)c2)n(-c2cccc(Cl)c2)s1 | 
12 | 31% | 99% | 123% | C/N=c1\nc(-c2ccccc2)n(-c2ccc(C)cc2)s1 | 
13 | 24% | 103% | 132% | C/N=c1\nc(-c2ccccc2)n(-c2ccc(OC)cc2)s1 | k off [5]: 0.00184 s⁻¹; k off [6]: 0.00217 s⁻¹; kon [7]: 1.19 nM⁻¹ min⁻¹; EC50 [4]: 2400 nM
14 | 225% | 87% | 68% | Cc1sc(N)c(C(=O)c2cccc(C(F)(F)F)c2)c1C | 
15 | 20% | 104% | 97% | C/N=c1\nc(-c2ccc(C)cc2)n(-c2ccc(C)cc2)s1 | 
16 | 30% | 104% | 109% | CC/N=c1\nc(-c2ccccc2)n(-c2ccc(Cl)cc2)s1 | 
17 | 24% | 103% | 120% | CC/N=c1\nc(-c2ccccc2)n(-c2ccc(OC)cc2)s1 | 
18 | 39% | 101% | 86% | CC/N=c1\nc(-c2ccccc2)n(-c2cccc(Cl)c2)s1 | 
19 | 5% | 99% | 109% | C/N=c1\nc(-c2ccccc2)n(-c2cccc(C)c2)s1 | EC50 [8]: 640 nM
20 | 10% | 104% | 149% | C/N=c1\nc(-c2ccccc2)n(-c2ccccc2)s1 | k off [9]: 0.00184 s⁻¹; kon [10]: 0.21 nM⁻¹ min⁻¹; k off [11]: 0.00217 s⁻¹; EC50 [4]: 2800 nM
21 | 35% | 100% | 114% | C/N=c1\nc(-c2ccc(OC)cc2)n(-c2ccccc2)s1 | 
22 | 6% | 103% | 114% | CC/N=c1\nc(-c2ccccc2)n(-c2ccccc2)s1 | 
